Results from ChEMBL document CHEMBL4828745, “Discovery and Structure-Activity Relationships of Quinazolinone-2-carboxamide Derivatives as Novel Orally Efficacious Antimalarials” (J Med Chem, 2021).

Key:
[1] = molecular target: T1, Interstitial collagenase (Homo sapiens) (UniProt P03956); test: Inhibition of human MMP1 assessed as fluorescence intensity using DNP-Pro-Cha-Gly-Cys(Me)-His-Ala-Lys(n-Me-Abz)-NH2 as substrate at 10 uM incubated for 20 mins relative to control
T1 sequence (whole entry): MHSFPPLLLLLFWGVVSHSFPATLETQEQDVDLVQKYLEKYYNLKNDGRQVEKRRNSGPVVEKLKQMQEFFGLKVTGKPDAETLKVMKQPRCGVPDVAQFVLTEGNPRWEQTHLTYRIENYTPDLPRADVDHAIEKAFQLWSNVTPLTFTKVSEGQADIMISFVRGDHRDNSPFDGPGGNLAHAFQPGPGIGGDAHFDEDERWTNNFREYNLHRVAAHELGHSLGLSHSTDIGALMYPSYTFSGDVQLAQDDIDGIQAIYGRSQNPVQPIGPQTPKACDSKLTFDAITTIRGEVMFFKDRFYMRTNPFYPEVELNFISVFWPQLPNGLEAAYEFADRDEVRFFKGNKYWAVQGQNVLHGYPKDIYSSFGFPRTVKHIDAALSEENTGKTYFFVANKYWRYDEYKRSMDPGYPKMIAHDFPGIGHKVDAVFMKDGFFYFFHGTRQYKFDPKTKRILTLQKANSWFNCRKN

[2] = molecular target: Matrix metalloproteinase-14 (Homo sapiens) (UniProt P50281); test: Inhibition of human MMP14 assessed as fluorescence intensity using Mca-Pro-Leu-Ala-Cys(p-OmeBz)-Trp-Ala-Arg(Dpa)-NH2 as substrate at 10 uM incubated for 60 mins relative to control
[3] = AUC (0 to infinity) in Sprague-Dawley rat at 1 mg/kg, iv by LC-MS analysis; assay type: ADME, organism-based; design: route intravenous, time infinity, dose 1 mg/kg; details: in vivo
Procedure, shortened: (§1)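 Male Sprague Dawley rats (n = 3) dosed IV at 1 mg/kg with the Na·4H2O salt in 50% DMA/50% PEG400. Plasma concentration–time profiles were obtained, and non-compartmental parameters are given as mean ± SD.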

[4] = AUC (0 to infinity) in Sprague-Dawley rat at 5.6 mg/kg, po by LC-MS analysis; assay type: ADME, organism-based; design: time infinity, route oral, dose 5.6 mg/kg; details: in vivo
Procedure, shortened: (§2)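 Male Sprague Dawley rats (n = 3) dosed orally at 5.6 mg/kg with the Na·4H2O salt suspended in 0.5% methyl cellulose in water. Plasma was sampled over time. Bioavailability was taken relative to the 1 mg/kg IV arm.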

[5] = Oral bioavailability in Sprague-Dawley rat at 5.6 mg/kg by LC-MS analysis; assay type: ADME, organism-based; details: in vivo; procedure, shortened: as §2
[6] = Cmax in Sprague-Dawley rat at 5.6 mg/kg, po by LC-MS analysis; assay type: ADME, organism-based; design: route oral, dose 5.6 mg/kg; details: in vivo; procedure, shortened: as §2
[7] = Tmax in Sprague-Dawley rat at 5.6 mg/kg, po by LC-MS analysis; assay type: ADME, organism-based; details: in vivo; procedure, shortened: as §2
[8] = Half life in Sprague-Dawley rat at 1 mg/kg, iv by LC-MS analysis; assay type: ADME, organism-based; details: in vivo; procedure, shortened: as §1
[9] = Half life in Sprague-Dawley rat at 5.6 mg/kg, po by LC-MS analysis; assay type: ADME, organism-based; details: in vivo; procedure, shortened: as §2
[10] = Plasma clearance in Sprague-Dawley rat at 1 mg/kg, iv by LC-MS analysis; assay type: ADME, organism-based; procedure, shortened: as §1
[11] = Volume of distribution at steady state in Sprague-Dawley rat plasma at 1 mg/kg, iv by LC-MS analysis; assay type: ADME, organism-based; details: read-out: Vdss; procedure, shortened: as §1
[12] = AUC (0 to infinity) in Swiss outbred mouse at 0.95 mg/kg, iv by LC-MS analysis; assay type: ADME, organism-based; design: route intravenous, time infinity, dose 0.95 mg/kg; details: in vivo
[13] = Plasma clearance in Swiss outbred mouse at 0.95 mg/kg, iv by LC-MS analysis; assay type: ADME, organism-based
[14] = Clearance in Swiss outbred mouse blood at 0.95 mg/kg, iv by LC-MS analysis; assay type: ADME, organism-based

## CCc1cccc(CNC(=O)c2nc3cccc(COCc4ccc(C(=O)O)cc4)c3c(=O)[nH]2)c1
[1]
  inhibition: 11.3%
[2]
  inhibition: 10.8%

## CCc1cccc(CNC(=O)c2nc3cccc(COCc4ccc(C(=O)[O-])cc4)c3c(=O)[nH]2)c1.O.O.O.O.[Na+]
[3]
  AUC(0-inf): 3.7 µM·h
[4]
  AUC(0-inf): 6.9 µM·h
[5]
  bioavailability: 34%
[6]
  Cmax: 1700 nM
[7]
  Tmax: 0.5 h
[8]
  half-life: 5.3 h
[9]
  half-life: 3.2 h
[10]
  clearance: 9.5 mL/min/kg
[11]
  Vd: 0.88 L/kg
[12]
  AUC(0-inf): 1.1 µM·h
[13]
  clearance: 31 mL/min/kg
[14]
  clearance: 57 mL/min/kg
